Consider 15 compounds from ChEMBL document CHEMBL3739379, “Anti-Candida activity and cytotoxicity of a large library of new N-substituted-1,3-thiazolidin-4-one derivatives” (Eur J Med Chem, 2016).

Values after ≈ are worked out from the molar mass of the structure shown.

Common to all, as to format: functional
For one assay, the system named is Escherichia coli. Nature of the assay: Antibacterial activity against Escherichia coli at after 18 to 22 hrs by broth microdilution method. A digest of the protocol:
(§1)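 Broth microdilution per NCCLS in Mueller-Hinton II broth; isolates subcultured for purity. Compounds dissolved in DMSO, serial dilutions 256 to 0.5 µg/mL; inoculum 10^5/mL. Controls: organism without compound, medium only. Incubation 18 to 22 h at 35 °C. MIC is the lowest concentration giving complete growth inhibition, read by unaided eye.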
(In general: Dilution methods test growth across graded concentrations, often in twofold steps.)

Another assay relates to Pichia kudriavzevii. Nature of the assay: Antifungal activity against Candida krusei clinical isolate after 24 hrs by sabouraud dextrose broth based microdilution method. The procedure, abridged:
(§2)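 Clinical isolates identified by conventional methods and subcultured for purity. Broth microdilution per NCCLS in Sabouraud dextrose broth; compounds dissolved in DMSO and serially diluted; inoculum 10^3/mL. Controls: fungi without compound, medium only. Incubated 24 h at 37 °C. MIC is the lowest concentration with complete growth inhibition by unaided eye. Values are geometric means over isolates per species.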

Another assay deals with Candida albicans. Kind of assay: Antifungal activity against Candida albicans clinical isolate after 24 hrs by sabouraud dextrose broth based microdilution method. The procedure, abridged:
as §2

The next assay deals with Candida parapsilosis. Kind of assay: Antifungal activity against Candida parapsilosis clinical isolate after 24 hrs by sabouraud dextrose broth based microdilution method. To be noted: Lodderomyces parapsilosis. A digest of the protocol:
as §2

Another assay relates to Staphylococcus aureus. Kind of assay: Antibacterial activity against Staphylococcus aureus after 18 to 22 hrs by broth microdilution method. A digest of the protocol:
as §1

The next assay concerns [Candida] sake. Nature of the assay: Antifungal activity against Candida sake clinical isolate after 24 hrs by sabouraud dextrose broth based microdilution method. To be noted: Fermentozyma sake. A digest of the protocol: as §2
Assay [1] concerns Staphylococcus haemolyticus. Nature of the assay: Antibacterial activity against Staphylococcus haemolyticus after 18 to 22 hrs by broth microdilution method. The procedure, abridged:
as §1

The test system of a further assay is Staphylococcus warneri. Nature of the assay: Antibacterial activity against Staphylococcus warneri after 18 to 22 hrs by broth microdilution method. A digest of the protocol:
as §1

The subject of the next assay is Candida tropicalis. Kind of assay: Antifungal activity against Candida tropicalis clinical isolate after 24 hrs by sabouraud dextrose broth based microdilution method. A digest of the protocol: as §2
The next assay relates to Proteus mirabilis. Kind of assay: Antibacterial activity against Proteus mirabilis after 18 to 22 hrs by broth microdilution method. The procedure, abridged: as §1
For a further assay, the system named is Nakaseomyces glabratus. Kind of assay: Antifungal activity against Candida glabrata clinical isolate after 24 hrs by sabouraud dextrose broth based microdilution method. A digest of the protocol:
as §2

Another assay concerns Enterococcus faecalis. Kind of assay: Antibacterial activity against […] faecalis after 18 to 22 hrs by broth microdilution method. A digest of the protocol: as §1
A further assay deals with Klebsiella oxytoca. Kind of assay: Antibacterial activity against Klebsiella oxytoca after 18 to 22 hrs by broth microdilution method. The procedure, abridged: as §1
Another assay has as its system Enterobacter sp. Nature of the assay: Antibacterial activity against Enterobacter sp. after 18 to 22 hrs by broth microdilution method. A digest of the protocol: as §1

As for `C/C(=N\N=C1/SCC(=O)N1Cc1ccc([N+](=O)[O-])cc1)C1CCCCC1`, the MIC (usually the smallest concentration in the dilution series that meets the test's criterion for growth inhibition) with Escherichia coli is over 256 µg/mL; with Pichia kudriavzevii, 2 µg/mL (≈ 5.34 µM); against Candida albicans it was 4 µg/mL (≈ 10.7 µM); against Candida parapsilosis, 32 µg/mL (≈ 85.5 µM); in the assay with Staphylococcus aureus, over 256 µg/mL; in assay [Candida] sake, 32 µg/mL (≈ 85.5 µM). For the same compound, the MIC was over 256 µg/mL in [1]; over 256 µg/mL with Staphylococcus warneri; 32 µg/mL (≈ 85.5 µM) in the assay on Candida tropicalis; over 256 µg/mL with Proteus mirabilis; 16 µg/mL (≈ 42.7 µM) in the assay with Nakaseomyces glabratus; over 256 µg/mL in the assay on Enterococcus faecalis. The MIC against Klebsiella oxytoca and against Enterobacter sp. was over 256 µg/mL throughout.

Consider `C/C(=N\N=C1/SCC(=O)N1CN1C(=O)c2ccccc2C1=O)C1CCCCC1`, for which the MIC is over 256 µg/mL in the assay on Escherichia coli; 16 µg/mL (≈ 40.2 µM) in the assay on Pichia kudriavzevii; 256 µg/mL (≈ 642 µM) with Candida albicans; 16 µg/mL (≈ 40.2 µM) in the assay on Candida parapsilosis; over 256 µg/mL against Staphylococcus aureus; 16 µg/mL (≈ 40.2 µM) in assay [Candida] sake. In addition, the MIC was over 256 µg/mL in assay [1]; over 256 µg/mL in the assay with Staphylococcus warneri; 256 µg/mL (≈ 642 µM) in the assay on Candida tropicalis; over 256 µg/mL against Proteus mirabilis; 16 µg/mL (≈ 40.2 µM) against Nakaseomyces glabratus; over 256 µg/mL with Enterococcus faecalis. Further, the MIC against Klebsiella oxytoca and in the assay with Enterobacter sp. was over 256 µg/mL in each case.

For `O=C1CS/C(=N\N=C\c2ccco2)N1Cc1cccc2ccccc12`, the MIC in the assay on Escherichia coli is over 256 µg/mL; in the assay with Pichia kudriavzevii, 16 µg/mL (≈ 45.8 µM); in the assay with Candida albicans, 16 µg/mL (≈ 45.8 µM); against Candida parapsilosis, 16 µg/mL (≈ 45.8 µM); in the assay with Staphylococcus aureus, over 256 µg/mL; in [Candida] sake it was 2 µg/mL (≈ 5.72 µM). Also, the MIC was over 256 µg/mL in assay [1]; over 256 µg/mL against Staphylococcus warneri; 8 µg/mL (≈ 22.9 µM) against Candida tropicalis; over 256 µg/mL with Proteus mirabilis; 8 µg/mL (≈ 22.9 µM) with Nakaseomyces glabratus; over 256 µg/mL with Enterococcus faecalis. For the same compound, the MIC in the assay with Klebsiella oxytoca and in the assay with Enterobacter sp. was over 256 µg/mL each time.

Consider `O=C1c2ccccc2C(=O)N1CN1C(=O)CS/C1=N\N=C1CCCC1`, for which the MIC with Escherichia coli is over 256 µg/mL; in the assay on Pichia kudriavzevii it was 16 µg/mL (≈ 44.9 µM); against Candida albicans, 2 µg/mL (≈ 5.61 µM); in the assay with Candida parapsilosis, 64 µg/mL (≈ 180 µM); in the assay on Staphylococcus aureus, over 256 µg/mL; in assay [Candida] sake, 256 µg/mL (≈ 718 µM). Moreover, the MIC is over 256 µg/mL in assay [1]; over 256 µg/mL in the assay with Staphylococcus warneri; 8 µg/mL (≈ 22.4 µM) in the assay with Candida tropicalis; over 256 µg/mL in the assay on Proteus mirabilis; 16 µg/mL (≈ 44.9 µM) against Nakaseomyces glabratus; over 256 µg/mL against Enterococcus faecalis. For the same compound, the MIC in the assay with Klebsiella oxytoca and against Enterobacter sp. was over 256 µg/mL throughout.

With `O=C1CS/C(=N\N=C2CCCCC2)N1Cc1ccc([N+](=O)[O-])cc1`, the MIC in the assay with Escherichia coli is over 256 µg/mL; against Pichia kudriavzevii, 16 µg/mL (≈ 46.2 µM); in the assay with Candida albicans, 8 µg/mL (≈ 23.1 µM); with Candida parapsilosis, 8 µg/mL (≈ 23.1 µM); in the assay on Staphylococcus aureus, over 256 µg/mL; in [Candida] sake it was 16 µg/mL (≈ 46.2 µM). Also, the MIC in [1] is over 256 µg/mL; in the assay with Staphylococcus warneri it was over 256 µg/mL; against Candida tropicalis, 8 µg/mL (≈ 23.1 µM); in the assay on Proteus mirabilis, over 256 µg/mL; in the assay with Nakaseomyces glabratus it was 32 µg/mL (≈ 92.4 µM); against Enterococcus faecalis, over 256 µg/mL. The MIC in the assay with Klebsiella oxytoca and against Enterobacter sp. was over 256 µg/mL each time.

Take `O=C1CS/C(=N\N=C\c2cccc3ccccc23)N1Cc1cccc2ccccc12`: the MIC with Escherichia coli is over 256 µg/mL; with Pichia kudriavzevii it was 8 µg/mL (≈ 19.5 µM); in the assay on Candida albicans, 256 µg/mL (≈ 625 µM); in the assay with Candida parapsilosis, 8 µg/mL (≈ 19.5 µM); with Staphylococcus aureus it was over 256 µg/mL; in [Candida] sake it was 8 µg/mL (≈ 19.5 µM). The MIC was over 256 µg/mL in assay [1]; over 256 µg/mL against Staphylococcus warneri; 32 µg/mL (≈ 78.1 µM) against Candida tropicalis; over 256 µg/mL in the assay on Proteus mirabilis; 64 µg/mL (≈ 156 µM) in the assay on Nakaseomyces glabratus; over 256 µg/mL against Enterococcus faecalis. Moreover, the MIC with Klebsiella oxytoca and in the assay on Enterobacter sp. was over 256 µg/mL each time.

In the case of `O=C1c2ccccc2C(=O)N1CN1C(=O)CS/C1=N\N=C1CCCCCCC1`, the MIC with Escherichia coli is over 256 µg/mL; with Pichia kudriavzevii, 4 µg/mL (≈ 10 µM); in the assay with Candida albicans it was 4 µg/mL (≈ 10 µM); with Candida parapsilosis it was 4 µg/mL (≈ 10 µM); in the assay on Staphylococcus aureus, over 256 µg/mL; in assay [Candida] sake, 4 µg/mL (≈ 10 µM). Further, the minimal inhibitory concentration (MIC) in [1] is over 256 µg/mL; against Staphylococcus warneri, over 256 µg/mL; in the assay on Candida tropicalis it was 8 µg/mL (≈ 20.1 µM); against Proteus mirabilis it was over 256 µg/mL; with Nakaseomyces glabratus, 32 µg/mL (≈ 80.3 µM); against Enterococcus faecalis, over 256 µg/mL. Besides, the MIC with Klebsiella oxytoca and against Enterobacter sp. was over 256 µg/mL throughout.

Regarding `Clc1ccc(C(Cn2ccnc2)OCc2ccsc2Cl)c(Cl)c1` (stereo unspecified) [TIOCONAZOLE], the MIC against Pichia kudriavzevii came out at 8 µg/mL (≈ 20.6 µM); in the assay on Candida albicans it was 8 µg/mL (≈ 20.6 µM); in the assay with Candida parapsilosis it was 8 µg/mL (≈ 20.6 µM); in assay [Candida] sake, 4 µg/mL (≈ 10.3 µM); against Candida tropicalis it was 8 µg/mL (≈ 20.6 µM); against Nakaseomyces glabratus it was 4 µg/mL (≈ 10.3 µM).

`O=C1CS/C(=N\N=C2CCCCC2)N1Cc1cccc2ccccc12`: the MIC is over 256 µg/mL with Escherichia coli; 16 µg/mL (≈ 45.5 µM) in the assay on Pichia kudriavzevii; 2 µg/mL (≈ 5.69 µM) against Candida albicans; 8 µg/mL (≈ 22.8 µM) in the assay on Candida parapsilosis; over 256 µg/mL with Staphylococcus aureus; 32 µg/mL (≈ 91 µM) in [Candida] sake. Also, the MIC in assay [1] was over 256 µg/mL; in the assay with Staphylococcus warneri it was over 256 µg/mL; against Candida tropicalis it was 8 µg/mL (≈ 22.8 µM); in the assay with Proteus mirabilis, over 256 µg/mL; against Nakaseomyces glabratus, 32 µg/mL (≈ 91 µM); with Enterococcus faecalis, over 256 µg/mL. Moreover, the minimal inhibitory concentration (MIC) against Klebsiella oxytoca and in the assay on Enterobacter sp. was over 256 µg/mL in each case.

Turning to `Clc1ccccc1C(c1ccccc1)(c1ccccc1)n1ccnc1` [CLOTRIMAZOLE], the MIC (with Pichia kudriavzevii; in the assay on Candida albicans; against Candida parapsilosis; in assay [Candida] sake; against Candida tropicalis; with Nakaseomyces glabratus) was 2 µg/mL (≈ 5.8 µM) each time.

Turning to `Clc1ccc(COC(Cn2ccnc2)c2ccc(Cl)cc2Cl)c(Cl)c1` (stereo unspecified) [MICONAZOLE], the MIC against Pichia kudriavzevii came to 4 µg/mL (≈ 9.61 µM); with Candida albicans it was 2 µg/mL (≈ 4.81 µM); against Candida parapsilosis it was 4 µg/mL (≈ 9.61 µM); in assay [Candida] sake, 2 µg/mL (≈ 4.81 µM); with Candida tropicalis, 2 µg/mL (≈ 4.81 µM); in the assay with Nakaseomyces glabratus, 4 µg/mL (≈ 9.61 µM).

With `C[C@@H]1[C@H](O)[C@@H](C)/C=C/C=C/C=C/C=C/C=C/C=C/C=C/[C@H](O[C@@H]2O[C@H](C)[C@@H](O)[C@H](N)[C@@H]2O)C[C@@H]2O[C@](O)(C[C@@H](O)C[C@@H](O)[C@H](O)CC[C@@H](O)C[C@@H](O)CC(=O)O[C@H]1C)C[C@H](O)[C@H]2C(=O)O` [AMPHOTERICIN B], the MIC against Pichia kudriavzevii came to 4 µg/mL (≈ 4.33 µM); in the assay on Candida albicans it was 4 µg/mL (≈ 4.33 µM); against Candida parapsilosis, 2 µg/mL (≈ 2.16 µM); in [Candida] sake, 2 µg/mL (≈ 2.16 µM); in the assay on Candida tropicalis it was 2 µg/mL (≈ 2.16 µM); in the assay with Nakaseomyces glabratus, 4 µg/mL (≈ 4.33 µM).

`CC(=O)N1CCN(c2ccc(OCC3COC(Cn4ccnc4)(c4ccc(Cl)cc4Cl)O3)cc2)CC1` (stereo unspecified) [KETOCONAZOLE]: the minimum inhibitory concentration (MIC) was determined as 4 µg/mL (≈ 7.53 µM) with Pichia kudriavzevii; 2 µg/mL (≈ 3.76 µM) in the assay on Candida albicans; 2 µg/mL (≈ 3.76 µM) against Candida parapsilosis; 4 µg/mL (≈ 7.53 µM) in assay [Candida] sake; 2 µg/mL (≈ 3.76 µM) against Candida tropicalis; 2 µg/mL (≈ 3.76 µM) with Nakaseomyces glabratus.

As for `OC(Cn1cncn1)(Cn1cncn1)c1ccc(F)cc1F` [FLUCONAZOLE], the MIC (against Pichia kudriavzevii; against Candida albicans; in the assay with Candida parapsilosis; in assay [Candida] sake; in the assay with Candida tropicalis; against Nakaseomyces glabratus) was 2 µg/mL (≈ 6.53 µM) throughout.

`CC(C)(O/N=C(\C(=O)N[C@@H]1C(=O)N2C(C(=O)[O-])=C(C[n+]3ccccc3)CS[C@H]12)c1csc(N)n1)C(=O)O` [CEFTAZIDIME]: the MIC worked out at 4 µg/mL (≈ 7.32 µM) with Escherichia coli; 2 µg/mL (≈ 3.66 µM) against Staphylococcus aureus; 4 µg/mL (≈ 7.32 µM) in assay [1]; 4 µg/mL (≈ 7.32 µM) against Staphylococcus warneri; 8 µg/mL (≈ 14.6 µM) in the assay on Proteus mirabilis; 4 µg/mL (≈ 7.32 µM) with Enterococcus faecalis. Further, the MIC against Klebsiella oxytoca and against Enterobacter sp. was 8 µg/mL (≈ 14.6 µM) each time.
